Data set [1] has as its target Transcriptional coactivator YAP1 (Homo sapiens) (UniProt P46937). Description: Induction of YAP1 phosphorylation at S127 residue in human H322 cells harboring SMARCA4 mutant at 1 uM incubated for 96 hrs by immunoblot analysis. To be noted: filed as activator. The class given is cell-based.
A short description of data set [2]: Drug concentration in C57BL/6 mouse plasma at 5 mg/kg, po administered once daily for 3 days and measured at 24 hrs post last dose. Format: ADME, organism-based. To be noted: time 3 day. Summed up:
(§1)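 Oral dosing once daily for 3 days: 5–80 mg/kg in C57BL/6 mice, 10–80 mg/kg in CrbnI391V mice. Euthanized 24 h after last dose. Plasma drug level measured. Spleen SMARCA2 by Western blot against actin loading control, relative to vehicle.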

Data set [3] can be described thus: Toxicity in immunocompromised mouse xenografted with human NCI-H1568 cells assessed as change in body weight at 80 mg/kg, administered once daily for 21 days. The class given is organism-based. To be noted: in vivo, 504 h, time 21 day.
Data set [4] in a line: In vivo PROTAC activity at CRBN/SMARCA2 in C57BL/6 mouse assessed as induction of SMARCA2 degradation in spleen at 80 mg/kg, po administered once daily via gavage for 3 days by Western blotting analysis relative to control. Format: functional. To be noted: time 3 day. A digest of the protocol:
as §1

Data set [5] can be described thus: Antitumor activity against human NCI-H1568 cells harboring SMARCA4 mutant xenografted in female athymic nude mouse assessed as tumor growth inhibition at 40 mg/kg, po administered once daily via gavage for 13 days relative to control. To be noted: NCI-H1568, 312 h, time 13 day, read-out: TGI. The class given is functional. Summed up:
(§2)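 Cells (H1568 2 × 10^6, H2023 10 × 10^6, HCC515 5 × 10^6) in PBS:Matrigel 1:1, 200 μL, injected subcutaneously into flanks of 6–8-week-old females. Randomized at mean tumor volume 60 mm3 (H1568) or <200 mm3 (others). Dosed in 0.5% methylcellulose + 0.2–1% Tween-80, sonicated on ice. Caliper tumor volume and body weight tracked, mean ± SEM.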

Data set [6] in a line: Drug metabolism in mouse liver microsomes assessed as oxidative dealkylation and mono-oxygenation mediated M3 metabolite formation at 10 uM incubated for 60 mins by LC-UV-HRMS analysis. Format: ADME, Microsome. To be noted: 1 h. A digest of the protocol:
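Compound at 10 μM incubated with mouse liver microsomes at 37 °C for 60 min. Metabolites detected by LC-UV-HRMS, structures proposed from MS and MS2 data, and each metabolite given as a percentage.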

A short description of data set [7]: In vivo PROTAC activity at CRBN I391V mutant/SMARCA2 in mouse assessed as SMARCA2 degradation in spleen at 10 to 80 mg/kg, po administered once daily for 3 days and measured at 24 hrs post last dose by Western blotting analysis relative to control. Format: functional. To be noted: dose 10-80 mg/kg, time 3 day. A digest of the protocol: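 CrbnI391V mice given 10, 20, 40 or 80 mg/kg or vehicle orally once daily for 3 days. Euthanised 24 h after the last dose. Spleen SMARCA2 measured by Western blot with actin as loading control, relative to vehicle. Plasma drug level measured at the same time.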

The test system of the next data set is NCI-H2030. Description: Antitumor activity against human NCI-H2030 cells harboring KRAS G12C mutant/SMARCA4 mutant assessed as cell growth inhibition incubated for 7 days by Incucyte S3 analysis. The class given is functional, cell-based. To be noted: time 7.0 day. A digest of the protocol:
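H2030 cells plated at 500 per well and grown overnight at 37 °C. Treated with 3-fold dilutions of sotorasib, test agent, or both. Confluency imaged every 4 h for 7 days on IncuCyte S3. Synergy scored as Bliss/Lowe consensus, >10 taken as synergy.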

The target of data set [8] is T1, Protein cereblon/SWI/SNF-related matrix-associated actin-dependent regulator of chromatin subfamily A member 2 (Homo sapiens, UniProt P51531+Q96SW2). Description: PROTAC activity at CRBN/SMARCA2 in human H322 cells harboring SMARCA4 mutant assessed as induction of SMARCA2 degradation at 1 uM in presence of Gen-1 by immunoblot analysis. The class given is cell-based.

The target in data set [9] is T1, Protein cereblon/SWI/SNF-related matrix-associated actin-dependent regulator of chromatin subfamily A member 2. Description: PROTAC activity at CRBN/SMARCA2 in human H322 cells harboring SMARCA4 mutant assessed as induction of SMARCA2 degradation at 1 uM in presence of bortezomib by immunoblot analysis. Format: cell-based.
Data set [10] can be described thus: Half life in male CD-1 (ICR) mouse at 25 mg/kg, po measured up to 24 hrs by LC-MS/MS analysis. To be noted: in vivo. Format: ADME, organism-based. Summed up:
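Single 25 mg/kg dose. IP vehicle was 5% DMSO/5% solutol/90% water at 1.25 mg/mL, final pH 4.39, clear solution. Oral vehicle was 0.5% methylcellulose/0.2% Tween 80 in water, opaque suspension. Plasma sampled at 0.25, 0.5, 1, 2, 4, 8 and 24 h. Plasma protein-precipitated with internal standard in acetonitrile, then LC-MS/MS. n = 3 mice per time point, mean.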

Data set [11] is described as follows: Toxicity in female athymic nude mouse xenografted with human NCI-H2030 cells harboring SMARCA4 mutant assessed as change in body weight at 5 mg/kg, po administered once daily via gavage for 17 days relative to control. Format: organism-based. To be noted: in vivo, 408 h, time 17 day. A digest of the protocol:
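10 × 10^6 H2030 cells in PBS:Matrigel 1:1, 200 μL, injected subcutaneously into flanks of 6–8-week-old females. Randomized at mean tumor volume <200 mm3. Oral gavage once daily in 10% DMSO, 40% PEG300, 1% Tween-80, 49% saline. Caliper tumor volume and body weight monitored, mean ± SEM.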

Data set [12] has as its target Transcriptional coactivator YAP1 (Homo sapiens) (UniProt P46937). In words: Induction of YAP1 phosphorylation at S127 residue in human H322 cells harboring SMARCA4 mutant at 0.1 uM incubated for 96 hrs by immunoblot analysis. The class given is cell-based. To be noted: filed as activator.
For data set [13], the target named is T1, Protein cereblon/SWI/SNF-related matrix-associated actin-dependent regulator of chromatin subfamily A member 2. In words: PROTAC activity at CRBN/SMARCA2 in human H322 cells harboring SMARCA4 mutant assessed as induction of SMARCA2 degradation at 0.1 uM in presence of bortezomib by immunoblot analysis. Format: cell-based.
A short description of data set [14]: In vivo PROTAC activity at CRBN/SMARCA2 in female athymic nude mouse xenografted with human HCC515 cells harboring SMARCA4 mutant assessed as SMARCA2 degradation at 5 mg/kg, po administered once daily via gavage for 19 days by Western blotting analysis relative to control. Format: functional. To be noted: time 19 day. A digest of the protocol:
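Female nude mice aged 6–8 weeks carried subcutaneous flank xenografts in PBS/Matrigel 1:1: H2023 at 10 × 10^6 cells or HCC515 at 5 × 10^6 cells. Randomised below 200 mm3. 5 mg/kg or vehicle given by oral gavage once daily for 19 days in 0.5% methylcellulose with Tween-80 (0.2% for H2023, 1% for HCC515). Tumours collected 24 h after dosing. SMARCA2 measured by Western blot against β-actin, relative to vehicle.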

Data set [15] can be described thus: Toxicity in female athymic nude mouse xenografted with human NCI-H2023 cells harboring SMARCA4 mutant assessed as change in body weight at 5 mg/kg, po administered once daily via gavage for 19 days relative to control. The class given is organism-based. To be noted: in vivo, 456 h, time 19 day. Summed up: as §2
The target of data set [16] is Transcriptional coactivator YAP1 (Homo sapiens) (UniProt P46937). Description: Induction of YAP1 phosphorylation at S109 residue in human H322 cells harboring SMARCA4 mutant at 0.1 uM incubated for 96 hrs by immunoblot analysis. To be noted: filed as activator. Format: cell-based.
Chain of Transcriptional coactivator YAP1 (Homo sapiens) (P46937 whole entry): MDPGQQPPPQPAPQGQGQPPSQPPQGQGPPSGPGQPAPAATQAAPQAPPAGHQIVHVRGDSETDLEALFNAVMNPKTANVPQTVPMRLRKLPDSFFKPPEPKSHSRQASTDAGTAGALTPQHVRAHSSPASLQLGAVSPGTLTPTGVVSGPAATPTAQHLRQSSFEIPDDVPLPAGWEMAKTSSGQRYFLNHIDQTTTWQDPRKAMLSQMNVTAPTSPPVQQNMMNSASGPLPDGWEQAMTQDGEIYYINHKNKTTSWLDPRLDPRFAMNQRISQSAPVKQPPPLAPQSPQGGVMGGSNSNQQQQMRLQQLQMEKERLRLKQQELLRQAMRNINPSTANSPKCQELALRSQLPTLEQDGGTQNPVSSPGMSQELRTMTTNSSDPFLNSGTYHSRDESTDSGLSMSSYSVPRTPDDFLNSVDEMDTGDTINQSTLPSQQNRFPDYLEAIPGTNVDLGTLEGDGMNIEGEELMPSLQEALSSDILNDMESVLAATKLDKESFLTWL
Another data set deals with HCC515. In words: Antitumor activity against human HCC515 cells harboring SMARCA4 mutant xenografted in female athymic nude mouse assessed as tumor growth inhibition at 5 mg/kg, po administered once daily via gavage for 19 days relative to control. To be noted: HCC515, 456 h, time 19 day, read-out: TGI. Format: functional. A digest of the protocol:
as §2

Consider two compounds from ChEMBL document CHEMBL6134900 (J Med Chem, 2025).

Active and inactive are the calls of the source. The calls are words filed in the database; no cut-off is given here. Where only a bound is given, the exact number is not on record here.

Take `Nc1nnc(-c2ccccc2O)cc1N1CCN(Cc2ccc(N3CCC(CN4CCN(c5ccc6c(c5)C(=O)N(C5CCC(=O)NC5=O)C6=O)CC4)CC3)c(F)c2)CC1` (stereo not drawn): the result in data set [1] was Active. Further, the concentration at 72 h in data set [2] is ~100 nM. Besides, the Activity entry is given as “Non-toxic” in data set [3], 70% in data set [4], 11% in data set [7] and “Active; Minimal Inhibition Observed” with NCI-H2030. The inhibition in vivo at 40 mg/kg in [5] is 27.6%. Moreover, the Drug metabolism entry in data set [6] is “metabolite_detected”. Moreover, the result in [8] and in data set [9] was inactive.
`Nc1nnc(-c2ccccc2O)cc1N1CCN(Cc2ccc(N3CCN(CCOc4cccc5c4C(=O)N(C4CCC(=O)NC4=O)C5=O)CC3)c(F)c2)CC1` (stereo not drawn) had a t1/2 in [10] of 6 h. Moreover, the Activity in [11] is recorded as < 20%; in data set [14], 96%; in data set [15], < 10%. Moreover, the outcome in data set [12] and in [16] was Active. Besides, in data set [13], the result was inactive. The inhibition in vivo at 5 mg/kg in the data set with HCC515 was found to be 48.8%.
